Results published in ChEMBL document CHEMBL5724801, “EUbOPEN Chemogenomics Library - Multiplex” (2024).
“And” between values parts separate entries of the source, which are not always exact repeats. Equal values may be shown once.

Test system: Fibroblast
Experiment: Multiplex assay against human fibroblast
Type: toxicity, cell-based
Procedure, shortened: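 Values for tubulin, mitochondrial-mass and membrane-permeability phenotypes are per cents of cells with healthy nuclei. These cells were identified by CellPathfinder machine-learning gating of live cells that had been stained at seeding with Hoechst33342, BioTracker Green Microtubule Cytoskeleton Dye, MitoTracker Red and Annexin V Alexa Fluor 680 and imaged on a CQ1 microscope at 37°C and 5% CO2 after compound addition. The gating first set Hoechst high-intensity objects apart from normal cells, then split normal cells into healthy, pyknosed or fragmented nuclei, and pyknosed cells into mitotic or apoptotic.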

[1] = 12 h, 1 µM, compound concentration 1 uM
[2] = 12 h, 10 µM, compound concentration 10 uM
[3] = 24 h, 1 µM, compound concentration 1 uM
[4] = 24 h, 10 µM, compound concentration 10 uM
[5] = 48 h, 1 µM, compound concentration 1 uM
[6] = 48 h, 10 µM, compound concentration 10 uM

CC(=O)NCC(=O)N1[C@@H]2CC[C@H]1c1ccc(Nc3ncc(C(F)(F)F)c(NC4CCC4)n3)cc12 [PF-03814735]
Population Apoptotic (%) [1]: 14.81% and 22.73% | Population Fragmented Nuclei (%) [1]: 12.78% and 6.01% | Population Healthy Nuclei (%) [1]: 72.22% and 81.97% | Population Hoechst High Intensity Objects (%) [1]: 0% | Population Membrane Permeable-Phenotype (%) [1]: 4.62% and 4% | Population Mitochondria Different-Phenotype (%) [1]: 7.69% and 10.67% | Population Mitotic Cells (%) [1]: 85.19% and 77.27% | Population Normal (%) [1]: 100% | Population Pyknosed Nuclei (%) [1]: 15% and 12.02% | Population Tubulin-Different-Phenotype (%) [1]: 20% and 22.67% | Total Cell Count [1]: 180 and 183 | Population Apoptotic (%) [2]: 46.51% and 79.49% | Population Fragmented Nuclei (%) [2]: 20.25% and 27.83% | Population Healthy Nuclei (%) [2]: 53.37% and 53.77% | Population Hoechst High Intensity Objects (%) [2]: 0% | Population Membrane Permeable-Phenotype (%) [2]: 25.29% and 34.21% | Population Mitochondria Different-Phenotype (%) [2]: 17.24% and 20.18% | Population Mitotic Cells (%) [2]: 53.49% and 20.51% | Population Normal (%) [2]: 100% | Population Pyknosed Nuclei (%) [2]: 26.38% and 18.4% | Population Tubulin-Different-Phenotype (%) [2]: 36.78% and 78.07% | Total Cell Count [2]: 163 and 212 | Population Apoptotic (%) [3]: 18.18% and 31.25% | Population Fragmented Nuclei (%) [3]: 18.48% and 9.2% | Population Healthy Nuclei (%) [3]: 75.54% and 81.61% | Population Hoechst High Intensity Objects (%) [3]: 0% | Population Membrane Permeable-Phenotype (%) [3]: 9.35% and 5.63% | Population Mitochondria Different-Phenotype (%) [3]: 5.76% and 6.34% | Population Mitotic Cells (%) [3]: 81.82% and 68.75% | Population Normal (%) [3]: 100% | Population Pyknosed Nuclei (%) [3]: 5.98% and 9.2% | Population Tubulin-Different-Phenotype (%) [3]: 17.99% and 28.87% | Total Cell Count [3]: 184 and 174 | Population Apoptotic (%) [4]: 39.13% and 90.32% | Population Fragmented Nuclei (%) [4]: 24.36% and 32.26% | Population Healthy Nuclei (%) [4]: 46.15% and 39.17% | Population Hoechst High Intensity Objects (%) [4]: 0% | Population Normal (%) [4]: 100% | Population Pyknosed Nuclei (%) [4]: 29.49% and 28.57% | Population Tubulin-Different-Phenotype (%) [4]: 31.94% and 67.06% | Total Cell Count [4]: 156 and 217 | Population Fragmented Nuclei (%) [5]: 18.54% and 6.41% | Population Healthy Nuclei (%) [5]: 75.28% and 89.74% | Population Hoechst High Intensity Objects (%) [5]: 0% | Population Membrane Permeable-Phenotype (%) [5]: 1.49% and 7.14% | Population Normal (%) [5]: 100% | Population Pyknosed Nuclei (%) [5]: 6.18% and 3.85% | Population Tubulin-Different-Phenotype (%) [5]: 14.18% and 30.71% | Total Cell Count [5]: 178 and 156 | Population Apoptotic (%) [6]: 36.84% and 83.78% | Population Fragmented Nuclei (%) [6]: 23.6% and 31.34% | Population Healthy Nuclei (%) [6]: 64.6% and 51.61% | Population Hoechst High Intensity Objects (%) [6]: 0% | Population Mitochondria Different-Phenotype (%) [6]: 26.92% and 25% | Population Normal (%) [6]: 100% | Population Pyknosed Nuclei (%) [6]: 11.8% and 17.05% | Total Cell Count [6]: 161 and 217

CN(C)C/C=C/C(=O)Nc1ccc(C(=O)N2CCCC(Nc3ncc(Cl)c(-c4c[nH]c5ccccc45)n3)C2)cc1 (configuration not stated)
Population Apoptotic (%) [1]: 48% and 46% | Population Fragmented Nuclei (%) [1]: 15% and 21% | Population Healthy Nuclei (%) [1]: 64% and 53% | Population Hoechst High Intensity Objects (%) [1]: 2% and 6% | Population Membrane Permeable-Phenotype (%) [1]: 2% and 3% | Population Mitochondria Different-Phenotype (%) [1]: 11% and 13% | Population Mitotic Cells (%) [1]: 51% and 53% | Population Normal (%) [1]: 97% and 93% | Population Pyknosed Nuclei (%) [1]: 19% and 25% | Population Tubulin-Different-Phenotype (%) [1]: 40% | Total Cell Count [1]: 152 and 182 | Population Apoptotic (%) [2]: 59% and 48% | Population Fragmented Nuclei (%) [2]: 18% and 23% | Population Healthy Nuclei (%) [2]: 53% and 41% | Population Hoechst High Intensity Objects (%) [2]: 4% and 8% | Population Mitochondria Different-Phenotype (%) [2]: 37% and 19% | Population Mitotic Cells (%) [2]: 40% and 51% | Population Normal (%) [2]: 95% and 91% | Population Pyknosed Nuclei (%) [2]: 27% and 35% | Population Tubulin-Different-Phenotype (%) [2]: 77% and 58% | Total Cell Count [2]: 140 and 147 | Population Apoptotic (%) [3]: 68% and 37% | Population Fragmented Nuclei (%) [3]: 25% and 26% | Population Healthy Nuclei (%) [3]: 48% and 49% | Population Hoechst High Intensity Objects (%) [3]: 7% | Population Membrane Permeable-Phenotype (%) [3]: 2% and 10% | Population Mitochondria Different-Phenotype (%) [3]: 7% and 10% | Population Mitotic Cells (%) [3]: 31% and 62% | Population Normal (%) [3]: 92% | Population Pyknosed Nuclei (%) [3]: 26% and 23% | Population Tubulin-Different-Phenotype (%) [3]: 40% and 54% | Total Cell Count [3]: 155 and 181 | Population Apoptotic (%) [4]: 65% and 47% | Population Fragmented Nuclei (%) [4]: 13% and 30% | Population Healthy Nuclei (%) [4]: 49% and 42% | Population Hoechst High Intensity Objects (%) [4]: 2% and 6% | Population Membrane Permeable-Phenotype (%) [4]: 0% and 5% | Population Mitochondria Different-Phenotype (%) [4]: 52% and 35% | Population Mitotic Cells (%) [4]: 34% and 52% | Population Normal (%) [4]: 97% and 93% | Population Pyknosed Nuclei (%) [4]: 37% and 27% | Population Tubulin-Different-Phenotype (%) [4]: 84% and 72% | Total Cell Count [4]: 119 and 149 | Population Apoptotic (%) [5]: 63% and 60% | Population Fragmented Nuclei (%) [5]: 33% and 35% | Population Healthy Nuclei (%) [5]: 36% and 40% | Population Hoechst High Intensity Objects (%) [5]: 10% and 8% | Population Membrane Permeable-Phenotype (%) [5]: 2% and 8% | Population Mitochondria Different-Phenotype (%) [5]: 20% and 25% | Population Mitotic Cells (%) [5]: 36% and 40% | Population Normal (%) [5]: 90% and 91% | Population Pyknosed Nuclei (%) [5]: 30% and 24% | Population Tubulin-Different-Phenotype (%) [5]: 48% and 68% | Total Cell Count [5]: 150 and 158 | Population Apoptotic (%) [6]: 77% and 68% | Population Fragmented Nuclei (%) [6]: 28% and 27% | Population Healthy Nuclei (%) [6]: 20% and 41% | Population Hoechst High Intensity Objects (%) [6]: 14% and 13% | Population Membrane Permeable-Phenotype (%) [6]: 0% and 17% | Population Mitochondria Different-Phenotype (%) [6]: 55% and 29% | Population Mitotic Cells (%) [6]: 22% and 31% | Population Normal (%) [6]: 85% and 86% | Population Pyknosed Nuclei (%) [6]: 51% and 30% | Population Tubulin-Different-Phenotype (%) [6]: 66% and 80% | Total Cell Count [6]: 103 and 130
